# Columns and labels:
# [1] = Toxicity in human HepG2/C3A cells assessed as induction of cell death at 10 uM after 4 days; assay type: cell-based; conditions: 96 h
# In short: (§1)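 LIVE/DEAD flow cytometry: harvested cells in PBS with 100 nM calcein AM and 8 μM ethidium homodimer 1, 30 min at 37°C in the dark, 488 nm excitation. After debris gating, dead cells are those high in ethidium homodimer and low in calcein, counted per 10,000 events. HepG2 were exposed 4, 10 or 14 days; H9c2 12 days. Compared with time-matched control.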
# [2] = Toxicity in human HepG2/C3A cells assessed as induction of cell death at 50 uM after 4 days; assay type: cell-based; conditions: 96 h; in short: as §1
# [3] = Toxicity in human HepG2/C3A cells assessed as induction of cell death at 50 uM after 10 days; assay type: cell-based; conditions: 240 h; in short: as §1
# [4] = Toxicity in human HepG2/C3A cells assessed as induction of cell death at 50 uM after 14 days; assay type: cell-based; conditions: 336 h; in short: as §1
# [5] = Toxicity against human HepG2/C3A cells assessed as inhibition of cell proliferation at 50 uM after 6 days by SRB assay; assay type: cell-based; conditions: 144 h
# In short: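 Cells were seeded at about 2,500 per well and exposed to drug for 6 days. They were fixed overnight at −10°C in methanol with 1% acetic acid, stained with 0.5% SRB in 1% acetic acid for 1 h at room temperature, and the dye eluted with 10 mM Tris pH 10. Result is dilution-adjusted absorbance at 540 nm, mean of three experiments.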
# [6] = Toxicity against human HepG2/C3A cells assessed as elevation of lactate levels at 10 uM after 6 days by NAD+ reduction assay; assay type: cell-based; conditions: 144 h
# In short: (§2)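 Cells were seeded at about 2,500 per well and exposed 6 days; H9c2 were retinoic-acid-conditioned in 1% FBS. Medium was deproteinized with ice-cold 10% TCA. Lactate was read by LDH-catalyzed NAD+ reduction in 0.2 M glycine-hydrazine pH 9.2 with 0.6 mg/ml NAD+ and 17 U/ml LDH, 30 min at room temperature, absorbance 340 nm. Result is nmol/well normalized to SRB absorbance.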
# [7] = Toxicity against human HepG2/C3A cells assessed as elevation of lactate levels at 50 uM after 6 days by NAD+ reduction assay; assay type: cell-based; conditions: 144 h; in short: as §2
# [8] = Toxicity against human HepG2/C3A cells assessed as increase in mitochondrial superoxide production at 50 uM by flow cytometry; assay type: cell-based
# In short: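 Flask-grown cells were loaded with 5 μM MitoSOX Red in HBSS with Ca/Mg for 10 min at 37°C in the dark, trypsinized, and analyzed by flow cytometry (488 nm excitation, 530/30 emission). Result is the geometric mean fluorescence of 10,000 cells. HepG2 were sampled on days 4, 10 and 14; H9c2 on day 12. Compared with time-matched control.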
# [9] = Toxicity against human HepG2/C3A cells assessed as effect on mitochondrial DNA copy numbers at 50 uM after 4 days; assay type: cell-based; conditions: 96 h
# In short: (§3)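 HepG2/C3A cells were grown in MEM with pyruvate and 10% FBS. Drug in PBS was replenished every 2 days for 4, 10 or 14 days. DNA was extracted and quantified by real-time SYBR Green PCR with 0.5 μM of each primer and 2 mM MgCl2. Output is the cytochrome b/pyruvate kinase gene copy ratio (mtDNA/nDNA), compared with time-matched control. Mean of three experiments.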
# [10] = Toxicity against human HepG2/C3A cells assessed as effect on mitochondrial DNA copy numbers at 50 uM after 10 days; assay type: cell-based; conditions: 240 h; in short: as §3
# H9c2 [11] = assay: Toxicity in rat H9c2 cells assessed as induction of cell death at 50 uM after 12 days; conditions: h9c2, 288 h
# H9c2 [12] = assay: Toxicity against rat H9c2 cells assessed as effect on mitochondrial DNA copy numbers after 12 days; conditions: h9c2, 288 h
# H9c2 [13] = assay: Toxicity against rat H9c2 cells assessed as elevation of lactate levels at 10 uM after 6 days by NAD+ reduction assay; conditions: h9c2, 144 h
# H9c2 [14] = assay: Toxicity against rat H9c2 cells assessed as elevation of lactate levels at 50 uM after 6 days by NAD+ reduction assay; conditions: h9c2, 144 h
# H9c2 [15] = assay: Toxicity against rat H9c2 cells assessed as increase in mitochondrial superoxide production at 50 uM by flow cytometry; conditions: h9c2, 50 µM
# [16] = Toxicity against human HepG2/C3A cells assessed as induction of cell death at 5 uM after 14 days; assay type: cell-based; conditions: 336 h; in short: as §1
# [17] = Toxicity against human HepG2/C3A cells assessed as reduction in mitochondrial DNA copy numbers at 1 uM after 4 days relative to control; assay type: cell-based; parameters: scale not given: the % may be the effect or the level left; conditions: 96 h; in short: as §3
# [18] = Toxicity against human HepG2/C3A cells assessed as reduction in mitochondrial DNA copy numbers at 5 uM after 4 days relative to control; assay type: cell-based; parameters: scale not given: the % may be the effect or the level left; conditions: 96 h; in short: as §3
# [19] = Toxicity against human HepG2/C3A cells assessed as reduction in mitochondrial DNA copy numbers at 1 uM after 14 days relative to control; assay type: cell-based; parameters: scale not given: the % may be the effect or the level left; conditions: 336 h; in short: as §3
# [20] = Toxicity against human HepG2/C3A cells assessed as reduction in mitochondrial DNA copy numbers at 5 uM after 14 days relative to control; assay type: cell-based; parameters: scale not given: the % may be the effect or the level left; conditions: 336 h; in short: as §3
# H9c2 [21] = assay: Toxicity in rat H9c2 cells assessed as effect on cell viability at 5 uM after 6 days; conditions: h9c2, 144 h
# H9c2 [22] = assay: Toxicity in rat H9c2 cells assessed as effect on cell viability at 1 to 5 uM after 12 days; conditions: h9c2, 288 h
# H9c2 [23] = assay: Toxicity against rat H9c2 cells assessed as reduction in mitochondrial DNA copy numbers at 1 to 5 uM after 12 days relative to control; conditions: h9c2, 288 h
# [24] = Toxicity in human HepG2/C3A cells assessed as induction of cell death at 10 to 50 uM after 4 to 14 days; assay type: cell-based; in short: as §1
# [25] = Toxicity against human HepG2/C3A cells assessed as metabolic alterations at 10 to 50 uM after 4 to 14 days by SRB assay; assay type: cell-based
# [26] = Toxicity against human HepG2/C3A cells assessed as reduction in mitochondrial DNA copy numbers at 10 uM after 4 to 14 days relative to control; assay type: cell-based; parameters: scale not given: the % may be the effect or the level left; in short: as §3
# [27] = Toxicity against human HepG2/C3A cells assessed as reduction in mitochondrial DNA copy numbers at 50 uM after 4 to 14 days relative to control; assay type: cell-based; parameters: scale not given: the % may be the effect or the level left; in short: as §3
# H9c2 [28] = assay: Toxicity in rat […] cells assessed as induction of cell death at 10 to 50 uM after 4 to 14 days
# H9c2 [29] = assay: Toxicity against rat H9c2 cells assessed as metabolic alterations at 10 to 50 uM after 4 to 14 days by SRB assay; conditions: h9c2, 50 µM
# H9c2 [30] = assay: Toxicity against rat H9c2 cells assessed as inhibition of cell proliferation at 10 to 50 uM after 4 to 14 days by SRB assay; conditions: h9c2, 50 µM
# [31] = Toxicity against human HepG2/C3A cells assessed as inhibition of cell proliferation at 10 to 50 uM after 6 days by SRB assay
# H9c2 [32] = assay: Toxicity against rat H9c2 cells assessed as reduction in mitochondrial DNA copy numbers at 10 uM after 12 days relative to control; parameters: scale not given: the % may be the effect or the level left; conditions: h9c2, 288 h
# [33] = Toxicity against human […] cells assessed as reduction in mitochondrial DNA copy numbers at 0.5 ug/ml after 6 days relative to control; assay type: cell-based; parameters: scale not given: the % may be the effect or the level left; conditions: hepg2/c3a, 144 h
# [34] = Toxicity in human HepG2/C3A cells assessed as cell viability at 0.5 ug/ml after 10 days; assay type: cell-based
# In short: (§4)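 HepG2/C3A cells were cultured with 0.5 µg/ml EtBr for 10 or 14 days. Harvested cells were stained with 100 nM calcein AM and 8 µM ethidium homodimer 1 for 30 min at 37°C in the dark, then analysed by flow cytometry at 488-nm excitation. Dead cells (high ethidium homodimer, low calcein) were counted per 10,000 events after debris gating.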
# [35] = Toxicity in human HepG2/C3A cells assessed as cell viability at 0.5 ug/ml after 14 days; assay type: cell-based; in short: as §4
# [36] = Toxicity against human HepG2/C3A cells assessed as inhibition of cell proliferation at 0.5 ug/ml after 6 days by SRB assay; assay type: cell-based; conditions: 144 h
# In short: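 Cells were seeded at about 2,500/well in 12-well plates and cultured with 0.5 µg/ml EtBr for 6 days. They were fixed overnight in methanol with 1% acetic acid at −10°C and stained 1 h with 0.5% SRB. Bound dye was eluted with 10 mM Tris pH 10 and absorbance read at 540 nm. Three experiments were run.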
# [37] = Toxicity against human HepG2/C3A cells assessed as elevation of lactate levels at 0.5 ug/ml after 6 days by NAD+ reduction assay; assay type: cell-based; conditions: 144 h
# In short: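 Cells were exposed to 0.5 µg/ml EtBr for 6 days in 12-well plates seeded at about 2,500 cells/well, with drug in PBS replenished at medium changes. Medium was deproteinised with TCA. Lactate was measured as NADH at 340 nm after 30 min at room temperature in glycine-hydrazine buffer pH 9.2 with NAD+ and lactate dehydrogenase. Results are nmol/well normalised to SRB absorbance, from three experiments.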
# [38] = Toxicity against human HepG2/C3A cells assessed as increase in mitochondrial superoxide production at 0.5 ug/ml after 4 to 14 days by flow cytometry; assay type: cell-based
# In short: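 HepG2/C3A cells were cultured in MEM with 10% FBS with 0.5 µg/ml EtBr for 4, 10 and 14 days, with medium changed every 2 days. Attached cells were loaded with 5 µM MitoSOX Red in HBSS with Ca/Mg for 10 min at 37°C in the dark, then trypsinised. Flow cytometry used 488-nm excitation and 530/30 emission; the value is the geometric mean fluorescence of 10,000 cells.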
# [39] = Toxicity against human HepG2/C3A cells assessed as reduction in mitochondrial DNA copy numbers at 0.5 ug/ml after 4 days relative to control; assay type: cell-based; parameters: scale not given: the % may be the effect or the level left; conditions: 96 h
# In short: (§5)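 DNA was extracted after 0.5 µg/ml EtBr exposure: H9c2 at 12 days (pre-kept 7 days in 1% FBS plus 10 nM retinoic acid), HepG2/C3A at 4, 10 and 14 days. SYBR real-time PCR used 0.5 µM primers and 2 mM MgCl2. Copy numbers came from purified-product standards, reported as cytochrome b/pyruvate kinase ratio versus control.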
# [40] = Toxicity against human HepG2/C3A cells assessed as reduction in mitochondrial DNA copy numbers at 0.5 ug/ml after 10 days relative to control; assay type: cell-based; parameters: scale not given: the % may be the effect or the level left; conditions: 240 h; in short: as §5
# [41] = Toxicity against human HepG2/C3A cells assessed as reduction in mitochondrial DNA copy numbers at 0.5 ug/ml after 14 days relative to control; assay type: cell-based; parameters: scale not given: the % may be the effect or the level left; conditions: 336 h; in short: as §5
structure (smiles),measurement,setting,value
Cc1cn([C@H]2C[C@H](N=[N+]=[N-])[C@@H](CO)O2)c(=O)[nH]c1=O [ZIDOVUDINE],Activity,[1],Toxic
same,Activity,[2],Toxic
same,Activity,[3],Toxic
same,Activity,[4],Toxic
same,Activity,[5],Toxic
same,Activity,[6],Toxic
same,Activity,[7],Toxic
same,Activity,[8],Toxic
same,Activity,[9],Toxic
same,Activity,[10],Toxic
same,Activity,H9c2 [11],Non-toxic
same,Activity,H9c2 [12],Non-toxic
same,Activity,H9c2 [13],Toxic
same,Activity,H9c2 [14],Toxic
same,Activity,H9c2 [15],Non-toxic
Nc1ccn([C@H]2CC[C@@H](CO)O2)c(=O)n1 [ZALCITABINE],Activity,[5],Non-toxic
same,Activity,[16],Toxic
same,Activity,[17],15%
same,Activity,[18],11%
same,Activity,[19],1%
same,Activity,[20],1%
same,Activity,H9c2 [21],Non-toxic
same,Activity,H9c2 [22],Non-toxic
same,Activity,H9c2 [23],Non-toxic
O=c1[nH]cnc2c1ncn2[C@H]1CC[C@@H](CO)O1 [DIDANOSINE],Activity,[24],Non-toxic
same,Activity,[25],Non-toxic
same,Activity,[26],80%
same,Activity,[27],50%
same,Activity,H9c2 [28],Non-toxic
same,Activity,H9c2 [29],Non-toxic
same,Activity,H9c2 [30],Non-toxic
same,Activity,[31],Non-toxic
same,Activity,H9c2 [32],60%
CC[n+]1c(-c2ccccc2)c2cc(N)ccc2c2ccc(N)cc21.[Br-] [HOMIDIUM BROMIDE],Activity,[33],16%
same,"viability at 240 h, 0.5 ug/ml",[34],> 80%
same,"viability at 336 h, 0.5 ug/ml",[35],> 80%
same,Activity,[36],Toxic
same,Activity,[37],Toxic
same,Activity,[38],Toxic
same,Activity,[39],16%
same,Activity,[40],10%
same,Activity,[41],4%

# From ChEMBL document CHEMBL1150803, “Absence of a universal mechanism of mitochondrial toxicity by nucleoside analogs” (Antimicrob Agents Chemother, 2007)
